Data from ChEMBL document CHEMBL4406794, “N-(7-Cyano-6-(4-fluoro-3-(2-(3-(trifluoromethyl)phenyl)acetamido)phenoxy)benzo[d]thiazol-2-yl)cyclopropanecarboxamide (TAK-632) Analogues as Novel Necroptosis Inhibitors by Targeting Receptor-Interacting Protein Kinase 3 (RIPK3): Synthesis, Structure-Activity Relationships, and in Vivo Efficacy” (J Med Chem, 2019).
Activity calls are given as the source filed them. No cut-off for these calls is given here.

Tests used:
[1] = Cytotoxicity against human HT-29 cells measured after 12 hrs by CellTiter-Glo Luminescent assay; format: cell-based
[2] = biological target: T1, Receptor-interacting serine/threonine-protein kinase 1 (Homo sapiens, UniProt Q13546); test: Binding affinity to wild-type human partial length RIPK1 (M1 to K305 residues) expressed in bacterial expression system at 5 uM after 1 hr by quantitative PCR based KINOMEscan assay
T1 sequence (Q13546 whole entry): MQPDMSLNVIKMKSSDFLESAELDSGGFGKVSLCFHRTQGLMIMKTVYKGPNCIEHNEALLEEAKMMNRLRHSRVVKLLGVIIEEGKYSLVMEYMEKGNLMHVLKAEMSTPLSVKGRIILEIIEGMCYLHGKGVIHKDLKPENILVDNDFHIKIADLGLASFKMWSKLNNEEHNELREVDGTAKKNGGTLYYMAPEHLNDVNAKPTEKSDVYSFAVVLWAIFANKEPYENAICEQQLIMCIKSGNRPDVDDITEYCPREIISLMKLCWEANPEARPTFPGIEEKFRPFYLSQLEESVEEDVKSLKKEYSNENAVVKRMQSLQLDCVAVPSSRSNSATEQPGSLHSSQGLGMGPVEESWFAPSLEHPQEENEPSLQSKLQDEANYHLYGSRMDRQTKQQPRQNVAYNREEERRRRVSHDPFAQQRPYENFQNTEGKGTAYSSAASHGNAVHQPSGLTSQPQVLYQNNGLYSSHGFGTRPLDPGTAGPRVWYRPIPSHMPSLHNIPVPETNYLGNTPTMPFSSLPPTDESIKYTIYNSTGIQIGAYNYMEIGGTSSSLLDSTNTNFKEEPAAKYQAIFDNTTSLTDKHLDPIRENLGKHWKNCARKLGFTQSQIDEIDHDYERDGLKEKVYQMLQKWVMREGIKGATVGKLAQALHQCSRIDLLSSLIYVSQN

[3] = biological target: Serine/threonine-protein kinase B-raf (Homo sapiens) (UniProt P15056); test: Inhibition of wild-type human partial length BRAF (S429 to E741 residues) expressed in mammalian expression system assessed as enzyme remaining activity at 1000 nM by Kinomescan method relative to control
[4] = biological target: Fibroblast growth factor receptor 3 (Homo sapiens) (UniProt P22607); test: Inhibition of wild-type human partial length FGFR3 (R442 to S771 residues) expressed in bacterial expression assessed as enzyme remaining activity at 1000 nM by Kinomescan method relative to control
[5] = biological target: RAF proto-oncogene serine/threonine-protein kinase (Homo sapiens) (UniProt P04049); test: Inhibition of wild-type human partial length RAF1 (I330 to T640 residues) expressed in bacterial expression system assessed as enzyme remaining activity at 1000 nM by Kinomescan method relative to control
[6] = biological target: Cyclin-dependent kinase 2 (Homo sapiens) (UniProt P24941); test: Inhibition of wild-type human full length CDK2 (M1 to L298 residues) expressed in bacterial expression system assessed as enzyme remaining activity at 1000 nM by Kinomescan method relative to control
[7] = biological target: Dual specificity mitogen-activated protein kinase kinase 2 (Homo sapiens) (UniProt P36507); test: Inhibition of wild-type human full length MEK2 (M1 to V400 residues) expressed in mammalian expression system assessed as enzyme remaining activity at 1000 nM by Kinomescan method relative to control
[8] = biological target: Mitogen-activated protein kinase 14 (Homo sapiens) (UniProt Q16539); test: Inhibition of wild-type human full length p38-alpha (M1 to S360 residues) expressed in bacterial expression system assessed as enzyme remaining activity at 1000 nM by Kinomescan method relative to control
[9] = biological target: Inhibitor of nuclear factor kappa-B kinase subunit beta (Homo sapiens) (UniProt O14920); test: Inhibition of wild-type human full length IKK-beta (M1 to S756 residues) expressed in mammalian expression system assessed as enzyme remaining activity at 1000 nM by Kinomescan method relative to control
[10] = biological target: T1, Receptor-interacting serine/threonine-protein kinase 1; test: Inhibition of RIPK1 phosphorylation in TNFalpha/smac mimetic/Z-VAD-fmk stimulated human HT-29 cells at 1 uM treated prior to TNFalpha/smac mimetic/Z-VAD-fmk stimulation and measured after 2 to 4 hrs by SDS-PAGE based immunoblot assay; format: cell-based; details: ht-29, 1 µM
[11] = biological target: Receptor-interacting serine/threonine-protein kinase 3 (Homo sapiens, UniProt Q9Y572); test: Inhibition of RIPK3 phosphorylation in TNFalpha/smac mimetic/Z-VAD-fmk stimulated human HT-29 cells at 1 uM treated prior to TNFalpha/smac mimetic/Z-VAD-fmk stimulation and measured after 2 to 4 hrs by SDS-PAGE based immunoblot assay; format: cell-based
[12] = biological target: Mixed lineage kinase domain-like protein (Homo sapiens) (UniProt Q8NB16); test: Inhibition of MLKL phosphorylation in TNFalpha/smac mimetic/Z-VAD-fmk stimulated human HT-29 cells at 1 uM treated prior to TNFalpha/smac mimetic/Z-VAD-fmk stimulation and measured after 2 to 4 hrs by SDS-PAGE based immunoblot assay; format: cell-based
[13] = Half-life in Sprague-Dawley rat at 1 mg/kg, iv by LC-tandem mass spectrometry analysis; format: ADME, organism-based; details: in vivo
Summary of the method: (§1)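 Male Sprague-Dawley rats dosed once i.v. at 1 mg/kg or intragastrically at 5 mg/kg. Compound dissolved in 5% DMSO, 10% Tween 80, 75% physiological saline at 0.2 and 1 mg/mL. Blood taken at several time points, plasma spun at 4 °C, stored at -80 °C, assayed by LC/MS/MS. Parameters from individual animals by noncompartmental analysis.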

[14] = AUC (0 to infinity) in Sprague-Dawley rat at 1 mg/kg, iv by LC-tandem mass spectrometry analysis; format: ADME, organism-based; parameters: dose 1 mg/kg, time infinity, route intravenous; details: in vivo; summary of the method: as §1
[15] = Tmax in Sprague-Dawley rat at 5 mg/kg, po by LC-tandem mass spectrometry analysis; format: ADME, organism-based; details: in vivo
Summary of the method: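 Male Sprague-Dawley rats received compound iv (1 mg/kg) or intragastrically (5 mg/kg). The vehicle was 5% DMSO, 10% Tween 80 and 75% saline, at 0.2 or 1 mg/mL. Blood was sampled at several time points and centrifuged at 4 °C. Plasma was stored at -80 °C and analysed by LC/MS/MS. Parameters were derived by noncompartmental analysis of individual animal data.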

[16] = Cmax in Sprague-Dawley rat at 5 mg/kg, po by LC-tandem mass spectrometry analysis; format: ADME, organism-based; parameters: dose 5 mg/kg, route oral; details: in vivo; summary of the method: as §1
Mus musculus = test: Protection against TNFalpha/Z-VAD-fmk-induced C57BL/6J mouse model of systemic inflammatory response syndrome at 5 mg/kg, po administered via gavage 2 hrs prior to Z-VAD-fmk addition for 15 mins followed by TNFalpha stimulation for 1 hr and subsequent Z-VAD-fmk addition meaured up to 50 hrs post TNFalpha stimulation relative to control; format: functional
Summary of the method: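 Overnight-fasted C57BL/6 female mice, n=10 per group. Test compound was given by oral gavage 2 h before mTNF-α. z-VAD-fmk (180 µg) was injected ip, then 15 min later mTNF-α in endotoxin-free PBS was injected iv (400 µg/kg). A second z-VAD-fmk dose (70 µg) was given ip 1 h after TNF. Body temperature and survival were followed against vehicle. One-way ANOVA was used.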

Chain of Receptor-interacting serine/threonine-protein kinase 3 (Q9Y572 whole entry, looked up, the tested form may be a part): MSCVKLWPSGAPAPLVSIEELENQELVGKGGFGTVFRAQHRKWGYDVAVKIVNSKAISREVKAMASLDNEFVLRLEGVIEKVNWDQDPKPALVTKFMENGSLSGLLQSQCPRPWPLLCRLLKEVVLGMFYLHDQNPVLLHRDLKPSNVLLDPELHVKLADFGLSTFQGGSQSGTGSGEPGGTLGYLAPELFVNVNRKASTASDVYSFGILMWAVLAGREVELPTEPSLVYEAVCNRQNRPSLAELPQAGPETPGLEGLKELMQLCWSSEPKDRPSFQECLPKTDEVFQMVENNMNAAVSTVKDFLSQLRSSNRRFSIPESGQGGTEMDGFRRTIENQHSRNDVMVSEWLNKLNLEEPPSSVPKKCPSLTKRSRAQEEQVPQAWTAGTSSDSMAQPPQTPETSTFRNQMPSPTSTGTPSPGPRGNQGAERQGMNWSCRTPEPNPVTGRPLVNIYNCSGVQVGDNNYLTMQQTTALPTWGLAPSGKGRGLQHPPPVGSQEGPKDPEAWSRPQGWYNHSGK
Chain of Mixed lineage kinase domain-like protein (Homo sapiens) (Q8NB16 whole entry, the tested form may be a part): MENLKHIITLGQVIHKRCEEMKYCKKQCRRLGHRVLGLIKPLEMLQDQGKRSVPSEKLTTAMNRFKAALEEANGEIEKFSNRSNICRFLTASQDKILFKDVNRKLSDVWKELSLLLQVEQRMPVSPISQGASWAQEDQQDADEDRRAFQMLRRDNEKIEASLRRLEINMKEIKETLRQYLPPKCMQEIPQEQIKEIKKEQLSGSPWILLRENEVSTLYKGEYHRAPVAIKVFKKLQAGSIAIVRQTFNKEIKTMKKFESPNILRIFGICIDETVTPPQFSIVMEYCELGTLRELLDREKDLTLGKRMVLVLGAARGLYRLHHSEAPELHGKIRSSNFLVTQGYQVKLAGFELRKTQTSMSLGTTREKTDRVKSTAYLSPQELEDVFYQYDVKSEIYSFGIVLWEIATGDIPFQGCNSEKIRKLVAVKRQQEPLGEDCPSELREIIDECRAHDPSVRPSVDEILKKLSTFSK
Chain of Inhibitor of nuclear factor kappa-B kinase subunit beta (Homo sapiens) (O14920 whole entry, the tested form may be a part): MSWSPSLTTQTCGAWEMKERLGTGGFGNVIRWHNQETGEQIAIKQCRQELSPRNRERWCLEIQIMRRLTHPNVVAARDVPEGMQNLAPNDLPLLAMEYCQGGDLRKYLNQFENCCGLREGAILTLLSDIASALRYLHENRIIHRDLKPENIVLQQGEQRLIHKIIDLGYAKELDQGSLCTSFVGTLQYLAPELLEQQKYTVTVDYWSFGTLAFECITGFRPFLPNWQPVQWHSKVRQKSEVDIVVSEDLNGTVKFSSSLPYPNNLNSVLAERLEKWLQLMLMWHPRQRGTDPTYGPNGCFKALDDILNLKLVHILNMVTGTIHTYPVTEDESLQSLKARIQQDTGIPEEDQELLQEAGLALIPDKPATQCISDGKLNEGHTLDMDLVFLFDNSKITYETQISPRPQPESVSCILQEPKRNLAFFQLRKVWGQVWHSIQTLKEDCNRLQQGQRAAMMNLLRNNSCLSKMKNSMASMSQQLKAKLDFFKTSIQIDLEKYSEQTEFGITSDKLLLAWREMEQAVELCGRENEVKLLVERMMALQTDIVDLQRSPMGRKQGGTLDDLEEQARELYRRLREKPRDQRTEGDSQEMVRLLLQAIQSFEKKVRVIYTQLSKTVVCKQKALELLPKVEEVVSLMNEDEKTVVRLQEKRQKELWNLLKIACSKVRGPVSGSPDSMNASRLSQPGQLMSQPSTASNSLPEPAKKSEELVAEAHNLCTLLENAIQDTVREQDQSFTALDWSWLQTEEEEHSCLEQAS
Chain of Mitogen-activated protein kinase 14 (Homo sapiens) (Q16539 whole entry, the tested form may be a part): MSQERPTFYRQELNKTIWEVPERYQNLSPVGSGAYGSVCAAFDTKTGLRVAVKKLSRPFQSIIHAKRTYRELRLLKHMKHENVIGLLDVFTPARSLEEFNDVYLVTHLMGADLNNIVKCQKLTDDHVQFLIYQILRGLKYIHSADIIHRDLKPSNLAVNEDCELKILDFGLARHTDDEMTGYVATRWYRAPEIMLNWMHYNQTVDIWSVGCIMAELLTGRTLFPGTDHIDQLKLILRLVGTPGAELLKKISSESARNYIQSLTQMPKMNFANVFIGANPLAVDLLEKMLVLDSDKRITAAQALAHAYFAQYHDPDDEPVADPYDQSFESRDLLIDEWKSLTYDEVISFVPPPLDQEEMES
Chain of RAF proto-oncogene serine/threonine-protein kinase (Homo sapiens) (P04049 whole entry, the tested form may be a part): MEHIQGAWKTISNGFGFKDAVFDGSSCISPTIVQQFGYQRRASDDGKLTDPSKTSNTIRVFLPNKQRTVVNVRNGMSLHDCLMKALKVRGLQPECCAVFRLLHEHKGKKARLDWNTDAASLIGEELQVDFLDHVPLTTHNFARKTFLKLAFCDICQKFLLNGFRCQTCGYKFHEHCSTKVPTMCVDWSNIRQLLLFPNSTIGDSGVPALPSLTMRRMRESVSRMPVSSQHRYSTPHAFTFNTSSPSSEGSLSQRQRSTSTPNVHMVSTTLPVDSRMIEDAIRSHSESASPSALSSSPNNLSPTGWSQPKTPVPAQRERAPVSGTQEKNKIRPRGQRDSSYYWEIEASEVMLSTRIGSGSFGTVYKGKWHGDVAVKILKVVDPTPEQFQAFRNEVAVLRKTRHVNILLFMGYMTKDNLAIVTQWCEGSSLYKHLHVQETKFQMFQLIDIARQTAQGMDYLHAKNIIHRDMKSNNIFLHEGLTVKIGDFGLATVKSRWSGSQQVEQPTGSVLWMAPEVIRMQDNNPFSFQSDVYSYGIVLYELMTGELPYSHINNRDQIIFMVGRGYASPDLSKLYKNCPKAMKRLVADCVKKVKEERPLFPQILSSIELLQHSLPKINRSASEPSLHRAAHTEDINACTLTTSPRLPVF
Chain of Serine/threonine-protein kinase B-raf (Homo sapiens) (P15056 whole entry, the tested form may be a part): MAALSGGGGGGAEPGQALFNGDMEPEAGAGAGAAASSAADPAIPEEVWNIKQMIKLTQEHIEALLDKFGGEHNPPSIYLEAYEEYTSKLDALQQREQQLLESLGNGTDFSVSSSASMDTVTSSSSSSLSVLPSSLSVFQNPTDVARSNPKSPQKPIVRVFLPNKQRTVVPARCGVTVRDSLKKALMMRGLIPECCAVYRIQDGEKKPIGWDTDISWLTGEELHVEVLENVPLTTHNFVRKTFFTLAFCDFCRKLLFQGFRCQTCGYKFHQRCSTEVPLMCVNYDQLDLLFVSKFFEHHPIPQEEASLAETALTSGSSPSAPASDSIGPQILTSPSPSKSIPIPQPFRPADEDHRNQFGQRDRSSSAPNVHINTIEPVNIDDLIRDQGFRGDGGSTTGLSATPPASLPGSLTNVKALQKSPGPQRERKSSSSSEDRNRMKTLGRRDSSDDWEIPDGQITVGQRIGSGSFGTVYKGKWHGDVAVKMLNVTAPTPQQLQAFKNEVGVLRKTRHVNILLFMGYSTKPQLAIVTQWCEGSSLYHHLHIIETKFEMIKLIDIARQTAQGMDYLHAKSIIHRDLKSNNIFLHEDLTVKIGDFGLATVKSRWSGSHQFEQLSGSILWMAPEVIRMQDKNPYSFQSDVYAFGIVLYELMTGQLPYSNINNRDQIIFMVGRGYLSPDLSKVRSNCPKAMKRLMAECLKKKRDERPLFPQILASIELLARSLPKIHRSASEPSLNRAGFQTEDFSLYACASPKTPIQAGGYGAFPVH
Chain of Fibroblast growth factor receptor 3 (Homo sapiens) (P22607 23-806 limits assumed): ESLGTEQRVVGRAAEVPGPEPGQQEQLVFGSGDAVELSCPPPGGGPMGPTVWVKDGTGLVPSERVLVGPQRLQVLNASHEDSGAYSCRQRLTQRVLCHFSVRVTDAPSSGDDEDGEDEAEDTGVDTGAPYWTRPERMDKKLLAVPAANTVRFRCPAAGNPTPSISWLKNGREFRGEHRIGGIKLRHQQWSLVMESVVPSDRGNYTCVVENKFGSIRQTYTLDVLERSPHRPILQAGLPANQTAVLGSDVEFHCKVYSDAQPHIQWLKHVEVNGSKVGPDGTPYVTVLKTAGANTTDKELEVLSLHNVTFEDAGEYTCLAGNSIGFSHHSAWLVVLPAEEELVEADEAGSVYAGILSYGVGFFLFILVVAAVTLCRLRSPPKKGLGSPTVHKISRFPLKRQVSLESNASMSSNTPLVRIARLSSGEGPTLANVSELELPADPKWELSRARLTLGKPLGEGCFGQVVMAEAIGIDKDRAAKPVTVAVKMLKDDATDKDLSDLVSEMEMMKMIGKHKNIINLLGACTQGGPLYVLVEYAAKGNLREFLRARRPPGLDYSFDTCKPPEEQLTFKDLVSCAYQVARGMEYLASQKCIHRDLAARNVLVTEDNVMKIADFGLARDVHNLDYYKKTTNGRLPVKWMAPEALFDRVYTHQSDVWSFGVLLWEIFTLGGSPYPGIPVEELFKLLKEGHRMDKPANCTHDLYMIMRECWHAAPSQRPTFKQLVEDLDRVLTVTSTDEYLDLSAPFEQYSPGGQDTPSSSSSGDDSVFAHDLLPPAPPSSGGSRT
Chain of Dual specificity mitogen-activated protein kinase kinase 2 (Homo sapiens) (P36507 whole entry, the tested form may be a part): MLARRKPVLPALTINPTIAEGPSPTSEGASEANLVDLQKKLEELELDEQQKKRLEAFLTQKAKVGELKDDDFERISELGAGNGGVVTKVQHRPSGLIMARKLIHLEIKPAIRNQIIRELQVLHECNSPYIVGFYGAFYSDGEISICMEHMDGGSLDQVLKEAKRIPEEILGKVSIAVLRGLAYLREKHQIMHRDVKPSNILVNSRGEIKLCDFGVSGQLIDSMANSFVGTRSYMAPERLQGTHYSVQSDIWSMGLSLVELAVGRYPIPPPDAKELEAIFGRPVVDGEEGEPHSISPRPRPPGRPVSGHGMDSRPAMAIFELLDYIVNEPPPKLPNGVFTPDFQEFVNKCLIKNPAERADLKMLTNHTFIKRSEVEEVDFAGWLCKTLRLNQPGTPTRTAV

## O=C(Nc1cccc(Br)c1)Nc1cc(Oc2ccc3nc(NC(=O)C4CC4)sc3c2)ccc1F
[1]
  CC50 at 12 h: > 50 µM
[2]
  Activity: Not Active
[3]
  Activity: 3.6%
[4]
  Activity: 62%
[5]
  Activity: 13%
[6]
  Activity: 93%
[7]
  Activity: 83%
[8]
  Activity: 23%
[9]
  Activity: 97%
[10]
  inhibition (INH): Not Active
[11]
  inhibition: Active
[12]
  inhibition: Active
[13]
  half-life: 15.4 h
[14]
  AUC(0-inf): 6500 ng·h/mL
[15]
  Tmax: 8.67 h
[16]
  Cmax: 345 ng/mL
Mus musculus
  Activity: 90%
